Assay results of several laboratories.
SLC6A2: Sodium-dependent noradrenaline transporter (SLC6A2, Homo sapiens, UniProt P23975)
WNK4: Serine/threonine-protein kinase WNK4 (WNK4, Homo sapiens, UniProt Q96J92)

With `CC(=O)N[C@H]1CSSC[C@@H](C(=O)N[C@H](Cc2c[nH]c3ccccc23)C(N)=O)NC(=O)[C@H](Cc2ccccc2)NC(=O)[C@H](CCCNC(=N)N)NC1=O` the Emax was 0% (Melanocortin receptor 4 (MC4R, Homo sapiens, UniProt P32245); cAMP, agonist; HEK293; 3 min).
For `CCCOc1ccc(OC)c(F)c1C(=O)c1ccc(C(=O)N[C@@H]2CNC[C@H]2NC(=O)c2ccc3[nH]ncc3c2)cc1`, the remaining activity was 16% (cAMP-dependent protein kinase catalytic subunit PRKX (PRKX, Homo sapiens, UniProt P51817); enzyme activity, inhibitor; 0.1 µM).
With `Clc1ccc(C(c2ccccc2)c2nnnn2CCCN2CCC(Cc3ccccc3)CC2)cc1` (stereo not shown) the inhibition was 93.4% (SLC6A2; transporter uptake, inhibitor; HEK293; 1 µM).
With `Cc1ccc(Nc2nccc(N(C)c3ccc4c(C)n(C)nc4c3)n2)cc1S(N)(=O)=O` the inhibition was 44% (Serine/threonine-protein kinase Chk2 (CHEK2, Homo sapiens, UniProt O96017); enzyme activity, inhibitor; 10 µM).
The remaining activity of `CC(C)(C)c1nc(-c2cccc(NS(=O)(=O)c3c(F)cccc3F)c2F)c(-c2ccnc(N)n2)s1` is reported as 101% (Mitotic checkpoint serine/threonine-protein kinase BUB1 beta (BUB1B, Homo sapiens, UniProt O60566); enzyme activity, inhibitor, radiometric; 1 µM).
`Clc1ccc(C(c2ccc(Cl)cc2)c2nnnn2CCCCN2CCC(Cc3ccc(Cl)c(Cl)c3)CC2)cc1` has an inhibition of 41.1% (SLC6A2; transporter uptake, inhibitor; HEK293; 1 µM).
The ΔTm of `C[S+]([O-])c1ccc(-c2nc(-c3ccncc3)c(-c3ccc(F)cc3)[nH]2)cc1` (stereo not shown) is reported as 0.89 °C (Chromatin remodeling regulator CECR2 (CECR2, Homo sapiens, UniProt Q9BXF3); thermal stability, DSF; 10 µM).
The activity vs control of `Cc1cc(NC(=O)c2cccc3cc(-c4cccc5[nH]nc(N)c45)ccc23)ccc1F` is reported as 72% (Serine/threonine-protein kinase Chk2 (CHEK2, Homo sapiens, UniProt O96017, I157T); enzyme activity, inhibitor; 0.1 µM).
With `Fc1ccc(C(c2ccc(F)cc2)c2nnnn2CCCN2CCC(Cc3ccccc3)CC2)cc1` the inhibition was 39.7% (SLC6A2; transporter uptake, inhibitor; HEK293; 1 µM).
With `CNC(=O)c1cc(Oc2ccc(NC(=O)Nc3ccc(Cl)c(C(F)(F)F)c3)cc2)ccn1` the inhibition was -8% (Serine/threonine-protein kinase Chk2 (CHEK2, Homo sapiens, UniProt O96017, R145W); enzyme activity, inhibitor; 0.3 µM).
For `Nc1ncnc2occ(-c3ccc(NC(=O)Nc4cc(C(F)(F)F)ccc4F)cc3)c12`, the remaining signal was 17% (WNK4; cell-free assay, inhibitor; 20 µM).
`Fc1ccc(C(c2ccc(F)cc2)c2nnnn2CCCCN2CCN(Cc3ccccc3)CC2)cc1` has an inhibition of 95% (SLC6A2; transporter uptake, inhibitor; HEK293; 1 µM).
For `Cc1ccc(C(=O)Nc2ccc(CN3CCN(C)CC3)c(C(F)(F)F)c2)cc1C#Cc1cnc2cccnn12`, the remaining activity was 93% (WNK4; enzyme activity, inhibitor; 23.5 nM).
